From the M2OR odorant receptor database
Where a chain is given by its changes, count along the chain named.

Key:
Conditions in all cases: stereoisomer not certain
OR2T11 (Homo sapiens) = molecular target: T1, OR2T11 (Homo sapiens) (UniProt Q8NH01)
T1 sequence (whole entry): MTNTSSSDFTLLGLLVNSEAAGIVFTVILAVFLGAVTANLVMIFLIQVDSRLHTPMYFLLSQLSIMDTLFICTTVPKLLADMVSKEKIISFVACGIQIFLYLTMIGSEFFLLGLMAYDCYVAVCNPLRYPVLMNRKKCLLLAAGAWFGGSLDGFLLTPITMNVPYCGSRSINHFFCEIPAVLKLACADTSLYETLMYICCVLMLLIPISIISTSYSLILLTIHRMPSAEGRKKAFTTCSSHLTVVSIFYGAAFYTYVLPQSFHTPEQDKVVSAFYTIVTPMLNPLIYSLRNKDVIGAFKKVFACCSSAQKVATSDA
Procedure, shortened: (§1)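 Values were gathered from published papers (main text and supplementary material), with extra details requested from the original authors when needed, and checked for typos and inconsistencies. Each receptor–molecule pair is called responsive (active) if the original authors judged the measured signal statistically different from baseline, and non-responsive (inactive) otherwise. Assay methods varied by source, often transient mammalian cell-line luciferase assays. Recorded details include cell line, G-protein, co-transfected protein and tags.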

OR2T12 (Homo sapiens) = molecular target: T2, OR2T12 (Homo sapiens) (UniProt Q8NG77)
T2 sequence (whole entry): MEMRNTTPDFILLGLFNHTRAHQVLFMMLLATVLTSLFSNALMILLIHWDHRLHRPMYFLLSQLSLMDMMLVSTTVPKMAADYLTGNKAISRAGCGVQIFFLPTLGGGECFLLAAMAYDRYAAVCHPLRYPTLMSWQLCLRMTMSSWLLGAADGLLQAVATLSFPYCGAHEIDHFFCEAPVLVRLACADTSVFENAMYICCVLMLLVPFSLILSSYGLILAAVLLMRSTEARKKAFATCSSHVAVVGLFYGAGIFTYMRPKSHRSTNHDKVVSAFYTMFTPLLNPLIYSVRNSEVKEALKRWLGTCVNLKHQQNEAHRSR
Procedure, shortened: as §1

OR2T2 (Homo sapiens) = molecular target: T3, OR2T2 (Homo sapiens) (UniProt Q6IF00)
T3 sequence (whole entry): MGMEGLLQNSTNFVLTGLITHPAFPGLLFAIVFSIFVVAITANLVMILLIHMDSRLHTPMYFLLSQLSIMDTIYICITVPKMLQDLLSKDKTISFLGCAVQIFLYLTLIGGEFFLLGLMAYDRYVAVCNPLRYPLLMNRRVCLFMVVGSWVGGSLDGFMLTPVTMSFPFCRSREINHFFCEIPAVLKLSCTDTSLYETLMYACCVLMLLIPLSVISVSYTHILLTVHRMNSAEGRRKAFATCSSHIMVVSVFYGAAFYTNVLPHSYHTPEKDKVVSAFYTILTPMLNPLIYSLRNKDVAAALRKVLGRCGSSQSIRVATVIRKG
Procedure, shortened: as §1

OR2T27 (Homo sapiens) = molecular target: T4, OR2T27 (Homo sapiens) (UniProt Q8NH04)
T4 sequence (whole entry): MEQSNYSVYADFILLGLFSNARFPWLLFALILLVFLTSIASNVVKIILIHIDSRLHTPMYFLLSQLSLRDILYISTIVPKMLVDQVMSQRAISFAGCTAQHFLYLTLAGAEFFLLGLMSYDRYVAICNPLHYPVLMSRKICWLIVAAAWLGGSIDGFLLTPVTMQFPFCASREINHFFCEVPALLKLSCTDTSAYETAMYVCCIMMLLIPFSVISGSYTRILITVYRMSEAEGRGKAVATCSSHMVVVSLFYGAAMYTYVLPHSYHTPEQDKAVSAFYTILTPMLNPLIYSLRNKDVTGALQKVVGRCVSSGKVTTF
Procedure, shortened: as §1

OR2T29 (Homo sapiens) = molecular target: T5, OR2T29 (Homo sapiens) (UniProt Q8NH02)
T5 sequence (whole entry): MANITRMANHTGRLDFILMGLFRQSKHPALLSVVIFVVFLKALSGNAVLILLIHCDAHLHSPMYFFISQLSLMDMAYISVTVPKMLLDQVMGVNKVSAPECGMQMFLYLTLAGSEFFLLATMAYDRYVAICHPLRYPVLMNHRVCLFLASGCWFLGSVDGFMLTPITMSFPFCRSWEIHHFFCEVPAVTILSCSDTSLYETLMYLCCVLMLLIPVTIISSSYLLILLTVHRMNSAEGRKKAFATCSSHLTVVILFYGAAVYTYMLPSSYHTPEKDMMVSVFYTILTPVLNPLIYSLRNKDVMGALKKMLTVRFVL
Procedure, shortened: as §1

OR2T3 (Homo sapiens) = molecular target: T6, OR2T3 (Homo sapiens) (UniProt Q8NH03)
T6 sequence (whole entry): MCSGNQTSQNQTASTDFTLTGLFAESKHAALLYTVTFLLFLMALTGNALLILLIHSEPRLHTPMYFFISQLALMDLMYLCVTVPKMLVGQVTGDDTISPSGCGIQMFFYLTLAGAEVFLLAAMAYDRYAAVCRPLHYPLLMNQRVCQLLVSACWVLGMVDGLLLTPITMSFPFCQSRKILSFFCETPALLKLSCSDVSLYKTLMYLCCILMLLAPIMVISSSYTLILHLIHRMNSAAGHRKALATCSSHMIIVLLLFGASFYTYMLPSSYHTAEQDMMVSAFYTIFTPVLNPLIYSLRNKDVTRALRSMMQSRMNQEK
Procedure, shortened: as §1

OR2T2 L104F L262Q = tested on: T7, OR2T2 L104F L262Q
T7 sequence (whole entry): T3 sequence (whole entry) with L104F, L262Q
Procedure, shortened: as §1

OR2T2 L104F = tested on: T8, OR2T2 L104F
T8 sequence (whole entry): T3 sequence (whole entry) with L104F
Procedure, shortened: as §1

OR2T2 Q313H = tested on: T9, OR2T2 Q313H
T9 sequence (whole entry): T3 sequence (whole entry) with Q313H
Procedure, shortened: as §1

OR2T3 L256F = tested on: T10, OR2T3 L256F
T10 sequence (whole entry): T6 sequence (whole entry) with L256F
Procedure, shortened: as §1

Measured: odorant receptor agonist call

CC(=O)c1c(C)c([N+](=O)[O-])c(C(C)(C)C)c([N+](=O)[O-])c1C
inactive: OR2T11 (Homo sapiens) | OR2T12 (Homo sapiens) | OR2T2 (Homo sapiens) | OR2T27 (Homo sapiens) | OR2T29 (Homo sapiens) | OR2T3 (Homo sapiens)

CCC1OC(C)=C(O)C1=O (stereo unspecified)
inactive: all assays above

CC1CCCCCCCCCCCCC(=O)C1 (stereo unspecified)
inactive: OR2T11 (Homo sapiens) | OR2T12 (Homo sapiens) | OR2T2 (Homo sapiens) | OR2T27 (Homo sapiens) | OR2T29 (Homo sapiens) | OR2T3 (Homo sapiens)

CCCC(S)CCOC(C)=O (stereo unspecified)
inactive: all assays above

Cc1cnc(C)c(C)n1
inactive: all assays above

CCCCC(S)C(C)CO (stereo unspecified)
inactive: OR2T11 (Homo sapiens) | OR2T12 (Homo sapiens) | OR2T2 (Homo sapiens) | OR2T27 (Homo sapiens) | OR2T29 (Homo sapiens) | OR2T3 (Homo sapiens)

CCCCCC(S)C(C)CO (stereo unspecified)
inactive: OR2T11 (Homo sapiens) | OR2T12 (Homo sapiens) | OR2T2 (Homo sapiens) | OR2T27 (Homo sapiens) | OR2T29 (Homo sapiens) | OR2T3 (Homo sapiens)

CCC(S)C(C)CO (stereo unspecified)
inactive: OR2T11 (Homo sapiens) | OR2T12 (Homo sapiens) | OR2T2 (Homo sapiens) | OR2T27 (Homo sapiens) | OR2T29 (Homo sapiens) | OR2T3 (Homo sapiens)

CC1=NC(C)C(C)S1 (stereo unspecified)
inactive: all assays above

CC1=C(O)C(=O)OC1C (stereo unspecified)
inactive: all assays above

CCCCCC(=O)C(C)C(C)=O (stereo unspecified)
inactive: OR2T11 (Homo sapiens) | OR2T12 (Homo sapiens) | OR2T2 (Homo sapiens) | OR2T27 (Homo sapiens) | OR2T29 (Homo sapiens) | OR2T3 (Homo sapiens)

CC(CO)CS (stereo unspecified)
inactive: OR2T11 (Homo sapiens) | OR2T12 (Homo sapiens) | OR2T2 (Homo sapiens) | OR2T27 (Homo sapiens) | OR2T29 (Homo sapiens) | OR2T3 (Homo sapiens)

CC1=C(O)C(=O)C(C)O1 (stereo unspecified)
inactive: all assays above

CCCCCCC=CCCC=O
not listed: OR2T3 L256F
inactive: all other assays above

CCC1OC(=O)C(O)=C1C (stereo unspecified)
inactive: all assays above
